Legend:
Details in all cases: in vivo
Bone = assay: Biodistribution in bone of C57BL/6J mouse harboring mouse B16-Bl6 cells at 8 to 12 MBq, iv after 1 hr by PET analysis; type: ADME, organism-based, Bone element
Method in brief: (§1)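 C57BL/6J mice were inoculated s.c. on the right shoulder with 3x10⁵ B16Bl6 cells in PBS under isoflurane, and imaged at day 10 or 14 (tumor volume 431.8 ± 154.3 mm³). The ¹⁸F tracer was given i.v. via tail vein, 8-12 MBq (methods: 9-12 MBq/0.15 mL). Under ketamine/xylazine i.p., a 25-min whole-body static PET scan ran at 1 h. ROI %ID/g = counts/g/min ÷ injected dose. n=2-8; mean ± SD.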

Mus musculus [1] = assay: Biodistribution in eye of C57BL/6J mouse harboring mouse B16-Bl6 cells at 8 to 12 MBq, iv after 1 hr by PET analysis; type: ADME, organism-based; method in brief: as §1
[2] = Ratio of drug level in tumor to bone in C57BL/6J mouse harboring mouse B16-Bl6 cells at 8 to 12 MBq, iv after 1 hr by PET analysis; type: ADME, organism-based
Method in brief: (§2)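 Static whole-body PET at 1 h after tail-vein injection of [18F]tracer (9-12 MBq/0.15 mL) in C57BL/6J mice carrying subcutaneous B16Bl6 shoulder tumours (3x10⁵ cells), imaged day 10 or 14. Mice under ketamine/xylazine ip. 25 min acquisition, OSEM reconstruction. ROI % ID/g = counts/g/min ÷ injected dose; ratios = tumour % ID/g ÷ organ % ID/g. n=2-8; mean ± SD.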

Muscle tissue = assay: Biodistribution in muscle of C57BL/6J mouse harboring mouse B16-Bl6 cells at 8 to 12 MBq, iv after 1 hr by PET analysis; type: ADME, organism-based; method in brief: as §1
[3] = Ratio of drug level in tumor to muscle in C57BL/6J mouse harboring mouse B16-Bl6 cells at 8 to 12 MBq, iv after 1 hr by PET analysis; type: ADME, organism-based; method in brief: as §2
Mus musculus [4] = assay: Biodistribution in tumor of C57BL/6J mouse harboring mouse B16-Bl6 cells at 8 to 12 MBq, iv after 1 hr by PET analysis; type: ADME, organism-based, Neoplasm; method in brief: as §2

## CCN(CC#CC[18F])CCNC(=O)c1cnc2cc(I)ccc2n1
Bone
  Drug uptake: 2.77 % ID/g
Mus musculus [1]
  Drug uptake: 2.7 % ID/g
[2]
  Ratio: 1.46
Muscle tissue
  Drug uptake: 0.82 % ID/g
[3]
  Ratio: 5.07
Mus musculus [4]
  Drug uptake: 4.16 % ID/g

## CCN(C/C=C/C[18F])CCNC(=O)c1cnc2cc(I)ccc2n1
Bone
  Drug uptake: 3.39 % ID/g
Mus musculus [1]
  Drug uptake: 9.49 % ID/g
[2]
  Ratio: 1.99
Muscle tissue
  Drug uptake: 0.83 % ID/g
[3]
  Ratio: 8.27
Mus musculus [4]
  Drug uptake: 6.74 % ID/g

## CCN(CC[18F])CCNC(=O)c1cnc2cc(I)ccc2n1
Bone
  Drug uptake: 1.31 % ID/g
Mus musculus [1]
  Drug uptake: 1.4 % ID/g
[2]
  Ratio: 1.31
Muscle tissue
  Drug uptake: 1.02 % ID/g
[3]
  Ratio: 1.95
Mus musculus [4]
  Drug uptake: 2.02 % ID/g

## CCN(CCC[18F])CCNC(=O)c1cnc2cc(I)ccc2n1
Bone
  Drug uptake: 7.05 % ID/g
Mus musculus [1]
  Drug uptake: 10.46 % ID/g
[2]
  Ratio: 1.5
Muscle tissue
  Drug uptake: 0.9 % ID/g
[3]
  Ratio: 11.86
Mus musculus [4]
  Drug uptake: 10.56 % ID/g
